The source made the active and inactive calls. The rule behind the calls is not given here. Peptide text beside a SMILES is read from it. * marks the point of attachment. AMC = Cc1cc(=O)oc2cc(N*)ccc12; Boc = CC(C)(C)OC(=O)*
Experiments:
[1] = system: West Nile virus; test: Inhibition of West Nile virus EG101 NS2BH/NS3 serine protease after 15 mins using Z-Val-Lys-Arg-MNA substrate assessed as increase in apparent Km/apparent Vmax ratio of substrate by Sigma plot
In short: (§1)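 Steady-state kinetics with purified NS2BH/NS3 protease. Enzyme preincubated 15 min at room temperature with inhibitor at 0, 1.5, 2.5, 5 or 10 µM. Substrate then added at eight concentrations (10–400 µM) for 15 min. AMC or MNA fluorescence converted to rate via a standard curve. Kmapp/Vmaxapp and 1/Vmaxapp plotted against inhibitor concentration; Ki from kinetic fitting; repeated three times.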

[2] = system: West Nile virus; test: Antiviral activity against West Nile virus EG101 infected in Vero cells assessed as inhibition of viral replication measured 72 hrs post infection by luciferase reporter gene assay; assay type: functional, organism-based
In short: (§2)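 Vero cells pretreated 30 min with twofold serial dilutions of inhibitor in MEM with 10% FBS and 1% penicillin-streptomycin. Then infected with WNV reporter virus particles carrying a Renilla luciferase subgenomic replicon (approx. 1 x 10^4 RVPs, MOI 0.5 to 1.0). Lysates assayed for luciferase. EC50 from variable-slope sigmoidal nonlinear regression; triplicate.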

[3] = system: West Nile virus; test: Antiviral activity against West Nile virus EG101 infected in Vero cells assessed as inhibition of viral replication measured 24 hrs post infection by luciferase reporter gene assay; assay type: functional, organism-based; in short: as §2
[4] = system: West Nile virus; test: Inhibition of West Nile virus EG101 NS2BH/NS3 serine protease after 15 mins using Boc-Gly-Lys-Arg-AMC substrate assessed as increase in apparent Km/apparent Vmax ratio of substrate by Sigma plot; in short: as §1
[5] = Inhibition of protease activity of trypsin using Z-Gly-Pro-Arg-pNA substrate
In short: (§3)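 Trypsin (67 nM) or factor Xa (25 nM) preincubated 15 min at room temperature with 50 µM inhibitor in 200 mM Tris-HCl pH 9.5, 6 mM NaCl, 30% glycerol. Substrate added at 100 µM for 15 min: Z-Gly-Pro-Arg-pNA for trypsin, read by absorbance at 405 nm; Boc-Ile-Glu-Gly-Arg-AMC for factor Xa, read by fluorescence. Aprotinin as positive control; triplicate.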

[6] = (§4) Cytotoxicity against African green monkey Vero cells after 24 hrs by Cell Titer-Glo assay; assay type: cell-based; details: chlorocebus sabaeus, Vero cells
In short: (§5)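 Vero cells seeded at 5,000 cells/well and grown 24 h at 37°C, 5% CO2. Compound added in triplicate in DMEM with 10% FBS and incubated a further 24 h. Viability read by CellTiter-Glo luminescence. Cytotoxicity expressed relative to no-compound wells; CC50 taken from the dose curve; two independent experiments.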

[7] = Inhibition of Dengue virus 2 New Guinea C NS2BH/NS3 serine protease after 15 mins by spectrofluorometer in presence of Boc-Gly-Arg-Arg-AMC; set-up: species or system dengue virus type 2
In short: (§6)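 His-tagged NS2BH/NS3 complex expressed in E. coli and purified by Talon affinity and Sephadex G-75. 67 nM protease preincubated 15 min at room temperature with 50 µM inhibitor in 200 mM Tris-HCl pH 9.5, 6 mM NaCl, 30% glycerol. Substrate added at 100 µM final (Boc-GKR-AMC for WNV, Boc-GRR-AMC for DENV2) for 15 min. AMC fluorescence read at ex 390/em 465 nm. Activity expressed as percent of no-inhibitor control; triplicate.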

[8] = target: Coagulation factor X (Homo sapiens) (UniProt P00742); test: Inhibition of protease activity of factor 10a using Boc-Ile-Glu-Gly-Arg-AMC substrate; in short: as §3
Coagulation factor X (Homo sapiens), sequence (P00742 41-179 limits assumed): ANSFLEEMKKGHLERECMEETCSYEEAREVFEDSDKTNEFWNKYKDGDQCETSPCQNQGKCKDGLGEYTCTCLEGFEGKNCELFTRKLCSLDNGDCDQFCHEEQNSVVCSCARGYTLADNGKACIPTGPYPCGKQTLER
Coagulation factor X (Homo sapiens), sequence (P00742 235-488 limits assumed): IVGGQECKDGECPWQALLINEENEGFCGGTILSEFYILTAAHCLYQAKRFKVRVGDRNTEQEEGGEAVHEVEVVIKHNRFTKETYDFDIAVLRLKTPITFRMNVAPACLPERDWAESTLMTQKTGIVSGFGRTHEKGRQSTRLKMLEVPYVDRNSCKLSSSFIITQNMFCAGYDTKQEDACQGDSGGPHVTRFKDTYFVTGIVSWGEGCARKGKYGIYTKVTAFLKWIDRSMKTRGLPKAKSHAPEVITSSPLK

[9] = Selectivity index, ratio of CC50 for African green monkey Vero cells to EC50 for West Nile virus EG101; assay type: toxicity, cell-based; details: read-out: Selectivity Index
[10] = Inhibition of West Nile virus EG101 NS2BH/NS3 serine protease after 15 mins using Boc-Gly-Lys-Arg-AMC substrate by spectrofluorometry; in short: as §6
[11] = system: West Nile virus; test: Antiviral activity against West Nile virus EG101 infected in Vero cells assessed as inhibition of viral replication measured 48 hrs post infection by luciferase reporter gene assay; assay type: functional, organism-based; in short: as §2
[12] = system: Vero; test: as §4; assay type: cell-based; details: chlorocebus sabaeus, vero, 24 h; in short: as §5

With `Oc1ccccc1C(Nc1nccs1)c1ccc2cccnc2c1O` (configuration not stated) the inhibition [1] was “Active”, the inhibition [2] was “Active” and the inhibition [3] was “Active”. The inhibition [4] was “Active”, the inhibition [5] was “inactive” and the CC50 at 24 h [6] was 140 µM. For the same molecule, the Ki [7] was 30.2 µM, the inhibition [8] was “inactive” and the selectivity ratio [9] was 100. For the same molecule, the Ki [10] was 3.4 µM and the EC50 [11] was 1.4 µM.

In the case of `CCn1c(SCC(=O)c2ccccc2)nc2ccccc2c1=O`, the Ki [7] is reported as 17 µM and the Ki [10] is reported as 37.3 µM.

Work on `Cc1cc(=O)oc2cc(NC(=O)[C@H](CCCNC(=N)N)NC(=O)[C@H](CCCCN)NC(=O)CNC(=O)OC(C)(C)C)ccc12` (Boc-Gly-Lys-Arg-{AMC}) yielded a Km [1] of 737 µM.

For `COc1cccc(C(NC(=O)c2ccccc2)c2ccc3cccnc3c2O)c1` (configuration not stated), the Activity [12] was “Toxic”, the Ki [7] was 28.6 µM and the Ki [10] was 3.2 µM.
